CHO parental Ca: counter-screen for OX1R antagonists: effect in parental CHO cells; 330,000 compounds, 0.63% hits; inhibition, % at 5.6 µM; parental CHO-K1, ATP-induced calcium, Fluo-8 fluorescence;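 active = inhibition above that plate's mean sample inhibition plus 3 SD, cut at about 26% in these data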;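 also: 0% = ATP-challenged DMSO wells and 100% = DMSO wells without ATP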
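Assay system: parental CHO cells; Read-out basis: percent inhibition of ATP-evoked calcium rise, normalized to controls; Benchmarks: ATP and no-ATP DMSO wells; Compound dosing: single nominal dose of 5.6 µM per compound; Signal: Fluo-8 calcium dye fluorescence; Also added: ATP as calcium-mobilizing challenge; Repeats: singlicate.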
NTR1 agonist: activates human neurotensin receptor 1; P30989; NTR1-U2OS beta-arrestin-GFP spot imaging, agonist mode; activation, % at 20 µM; 330,000 compounds, 0.17% hits; AID 493036;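 active = activation at or above 40% of the spot to cytoplasm intensity ratio, with at least 20 cells analyzed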;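 also: 0% = DMSO without peptide and 100% = 100 nM NTR1 peptide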
TAAR1 antag: antagonists of human TAAR1; Q96RJ0; CHO RD-HGA16 TAAR1, Fluo-8 calcium fluorescence, antagonist; inhibition, % at 3 µM; 360,000 compounds, 1.5% hits;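 active = inhibition above a per-plate cutoff, the mean inhibition of test compounds on that plate plus 3 SD, cut at about 49% in these data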;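 also: 0% = DMSO plus EC80 beta-PEA response and 100% = DMSO alone without agonist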
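System: RD-HGA16 CHO cells with stable hTAAR1 and Gα16 | Probe or stimulus: EC80 β-phenethylamine stimulus | Dosing: 3 µM, single point | Times: Dye loading 75 min at 37 °C, then 30 min room temperature | Measured by: Fluo-8 calcium-sensitive fluorescence | Read-out basis: % inhibition of agonist calcium response | Replicates: n of 1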
OX1R antag-1: blocks the human orexin 1 receptor; O43613; inhibition, % at 6.6 µM; 330,000 compounds, 1.8% hits; OX1R-expressing cells, FRET antagonist read-out; in the data active = inhibition mostly above about 38%, no sharp cut-off; inactive = mostly below about 40%;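 also: 0% = agonist challenge alone and 100% = reference antagonist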
Target sequence (O43613 whole entry, looked up): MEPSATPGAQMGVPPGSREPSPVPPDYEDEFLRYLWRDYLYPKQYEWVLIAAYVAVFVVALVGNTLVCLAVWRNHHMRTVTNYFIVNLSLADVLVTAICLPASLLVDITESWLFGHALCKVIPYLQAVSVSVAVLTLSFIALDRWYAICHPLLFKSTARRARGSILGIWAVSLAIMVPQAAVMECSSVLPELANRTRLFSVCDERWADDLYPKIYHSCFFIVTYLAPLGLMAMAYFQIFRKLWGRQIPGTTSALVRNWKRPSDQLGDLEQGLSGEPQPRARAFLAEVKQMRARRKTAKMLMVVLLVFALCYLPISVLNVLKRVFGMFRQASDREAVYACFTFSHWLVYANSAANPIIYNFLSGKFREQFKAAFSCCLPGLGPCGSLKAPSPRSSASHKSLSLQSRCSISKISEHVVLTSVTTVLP
TAAR1 ag: agonists of human TAAR1; Q96RJ0; activation, % at 3 µM; 360,000 compounds, 0.99% hits; CHO RD-HGA16 TAAR1, Fluo-8 calcium fluorescence; vehicle wells 0%, saturating PEA agonist 100%; AID 624467;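 active = activation above the mean activation of all test compounds in the run plus 3 SD, cut at about 38% in these data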
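Benchmarks: low control DMSO, high control PEA (EC100); System: CHO RD-HGA16 cells carrying human TAAR1 plus Gα16; Detection: Fluo-8 fluorescence, 5 s baseline then 140 s kinetic read; Schedule: 17-24 h plating, Fluo-8 75 min 37 °C, 30 min RT; Read-out basis: % activation from peak over basal fluorescence ratio, DMSO-to-PEA scaled.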
OX1R antag-2: human HCRTR1 antagonism | CHO/OX1R cells, Fluo-8 calcium fluorescence, orexin A | 330,000 compounds, 0.43% hits | inhibition, % at 5 µM | AID 434989;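 active = inhibition above its plate's threshold, mean inhibition of all tested compounds on the plate plus 3 SD, cut at about 37% in these data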;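 also: 0% = orexin A challenge wells and 100% = SB-334867-A antagonist wells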
* = called active by the depositor; x = not tested or not shown; ! = not confirmed by another sample. Compounds with a hit are over-represented: about 4% of the library has one in this group of screens.

SMILES	CHO parental Ca	NTR1 agonist	TAAR1 antag	OX1R antag-1	TAAR1 ag	OX1R antag-2
CC1(C)CC(=O)c2c(O)cc(OCC(=O)Nc3ccc(S(N)(=O)=O)cc3)cc2O1	-7.8	-1.8	-0.5	4.5	3.0	-8.4
COc1ccc(-n2ncc3c2CC(C)(C)CC3NC(=O)c2ccc(OC)o2)cc1 (stereo not given)	-17.1	0.1	-28.5	3.9	-3.1	-33.9
CCOc1ccc(CCNC(=O)CS(=O)Cc2nc(-c3ccc(OC)cc3)oc2C)cc1OCC (stereo not given)	-24.4	1.4	-1.2	49.7*	-0.6	3.4
Clc1ccc(-c2nc(N3CCCCC3)nc3ccccc23)cc1	-20.3	0.6	2.5	27.9	1.5	-26.8
Cc1sc2nc(CSC(C)C(=O)N(C)CC(=O)Nc3ccccc3C(F)(F)F)[nH]c(=O)c2c1C (stereo not given)	-23.1	-0.7	9.8	70.8*	6.6	6.8
O=C(CCCc1ccccc1)NCCc1ccccc1	-9.8	0.6	-3.2	8.3	4.2	-16.3
COc1ccc(CC(N)c2csc(NC(=O)Nc3ccc(OC)cc3)n2)cc1 (stereo not given)	x	x	25.9	x	24.6	x
Cc1ccc(-c2nnc(Nc3ccc4c(c3)OCO4)c3ccccc23)cc1S(=O)(=O)NCCO	16.3	-0.8	8.4	20.0	1.4	7.8
CCOc1cc(S(=O)(=O)Nc2ccc(CC)cc2)ccc1Cl	41.9*	31.9	14.3	12.3	-0.4	-2.9
Cc1ccc([C@H]2C[C@H](O)[C@@H](n3cc(C4CC4)nn3)CN2Cc2cccs2)cc1	x	x	41.4	x	41.3*	x
Cc1ccccc1Nc1nc(N)nc(CSc2nc3ccccc3c(=O)n2CCCO)n1	-25.3	0.1	40.0	12.6	8.6	-17.8
FC(F)(F)c1nc(N2CCCC2)ncc1-c1nnnn1-c1ccccc1	39.6*	2.9	16.6	25.2	8.4	23.0
COC(=O)c1cccc(Nc2cc(C)n(-c3cccc(C(=O)OC)c3)c(=O)c2)c1	x	x	-14.2	x	-0.7	x
O=C(NCc1ccccc1)[C@@H]1CCCN1C(=O)[C@H]1CCCN1C(=O)c1ccc(Cl)c(Cl)c1	x	x	6.2	x	1.0	x
CCOC(=O)c1ccc(N2CCN(c3ccc(F)cc3)CC2)c(NC(=O)Nc2cccc(OC)c2)c1	5.1	0.2	57.8*	17.9	8.5	10.2
CC(=O)NC(CC(=O)c1ccc([N+](=O)[O-])cc1)C(Cl)(Cl)Cl (stereo not given)	-6.5	-1.6	1.8	75.5*	-0.2	3.2
N#Cc1c(-c2ccc(Cl)cc2)ccn2nc(CCC(=O)O)nc12	7.5	3.2	-0.1	56.1*	9.0	-3.9
COc1cc(NC(=S)NCCC(c2ccccc2)c2ccccc2)c(OC)cc1Cl	-12.6	1.1	9.5	57.7*	0.5	3.0
O=C1N[C@@H](Cc2ccccc2)COC(=O)[C@H](Cc2ccc(F)cc2)CC/C=C/C[C@@H]1CC(=O)N(CCO)Cc1ccccc1	-23.2	14.7	16.8	6.2	2.8	-16.6
COc1ccc(CCNC(=O)c2cccc(S(=O)(=O)N3CCCC3)c2)cc1	x	1.3	-13.2	x	0.7	x
COc1ccc(NC(=O)c2cc(Br)ccc2Cl)c([N+](=O)[O-])c1	31.5*	-1.5	9.7	34.8	0.5	14.4
COc1ccc(O)c(CN2CCC(n3nccc3NC(=O)CCOc3ccccc3)CC2)c1	-8.3	0.8	2.1	41.4	1.6	-20.6
O=C(O)COc1ccc(Br)cc1CP(=O)(c1ccccc1)c1ccccc1	-4.2	4.3	8.3	12.3	-0.8	-8.3
COc1ccc(C2(O)CCN(CC(=O)Nc3nc(-c4ccccc4)cs3)CC2)cc1	-16.8	17.2	51.3*	4.0	12.9	-21.1
Cc1cc(NC(=O)C2CC(=O)OC2c2ccccc2)no1 (stereo not given)	-3.6	-1.6	0.4	2.0	20.5	-5.2
SMILES	CHO parental Ca	NTR1 agonist	TAAR1 antag	OX1R antag-1	TAAR1 ag	OX1R antag-2
Cc1cc(N)n2nc(C)c(-c3ccccc3)c2n1	-11.5	x	2.7	63.5*	3.3	-9.3
N=c1c(C(=O)NCc2ccc(F)cc2)cc2c(=O)n3ccccc3nc2n1Cc1cccnc1	-17.0	3.0	3.7	35.4	-0.6	-31.1
Cc1cc(O)c(NC(=O)c2cccc([N+](=O)[O-])c2)cc1C	23.8	0.0	0.1	10.7	0.2	0.8
CCc1ccc(-c2nc3ccc(Br)cc3c(C(=O)O)c2C)s1	x	0.0	-0.9	x	-1.1	x
Cc1cc(C)c(S(=O)(=O)c2ccccc2C)c(SCC(C)C)n1	56.9*	5.1	-2.5	16.1	9.4	27.2
COC(=O)[C@]12C[C@H](CC(=O)N3CCCCC3)C(=O)N(Cc3ccc4c(c3)OCO4)C1=C[C@H](C(C)(C)C)O[C@@H]2C	x	x	-24.0	x	-1.0	x
O=C(N/N=C/c1cc2c(cc1Br)OCO2)c1cc2ccccc2o1	-16.0	2.5	6.4	76.0*	0.4	-1.3
Cc1cc(C)c(C#N)c(SCc2[nH]nc3c2C(c2ccc(F)cc2)C(C#N)=C(N)O3)n1 (stereo not given)	-17.1	5.2	-6.3	75.3*	8.3	-32.5
CN1CCN(C2Cc3ccccc3Sc3ccc(Cl)cc32)CC1 (stereo not given)	-11.4	0.9	11.7	4.2	27.3	-25.7
COc1cc2c(c(OC)c1OC)[C@@]1(c3ccccc3)CCCCC[C@H]1[C@@H]2NC(=O)C(F)(F)F	x	x	-18.1	x	-1.3	x
CCc1ccccc1NC(=O)COc1ccc(C(=S)N2CCCC2)cc1	-15.3	2.7	9.0	45.8*	4.5	-1.3
CC1=NN(C(N)=S)C(=O)C1N=Nc1ccc([N+](=O)[O-])cc1 (stereo not given)	-1.8	1.6	x	-1.9	x	-2.6
CCN1CCN(Cc2ccc(NC(=O)c3cc(NC(=O)c4cc5cccc(OC)c5o4)cc(OC)c3)cc2C(F)(F)F)CC1	-3.3	5.7	59.0*!	20.8	11.4	-19.2
O=C(CCCC1=NS(=O)(=O)c2ccccc2N1)N1CCN(c2ccccc2)CC1	-21.9	-0.1	15.4	5.2	14.2	-3.2
O=C(NCCn1cc(SCc2ccccc2)c2ccccc21)c1ccccc1F	65.6*	1.6	63.6*	17.0	1.1	-2.7
CCOc1ccccc1N(CC(=O)Nc1ccc(OC)cc1OC)S(=O)(=O)c1ccccc1	0.0	0.3	-31.6	50.3*	-1.9	-7.9

Compound activity: PubChem, several laboratories
